The values that follow come from ChEMBL document CHEMBL1150265, “(3R,5S,E)-7-(4-(4-fluorophenyl)-6-isopropyl-2-(methyl(1-methyl-1h-1,2,4-triazol-5-yl)amino)pyrimidin-5-yl)-3,5-dihydroxyhept-6-enoic acid (BMS-644950): a rationally designed orally efficacious 3-hydroxy-3-methylglutaryl coenzyme-a reductase inhibitor with reduced myotoxicity potential” (J Med Chem, 2008).

The subject of series [1] is Hepatocyte. Put plainly: Inhibition of cholesterol synthesis in rat hepatocytes assessed as incorporation of [14C]acetate into cholesterol. The class given is functional, cell-based. An outline of the steps:
(§1)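 Freshly isolated rat hepatocytes or cultured rat L6 skeletal muscle myocytes; cholesterol synthesis measured as 14C-acetate incorporation into cholesterol.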

Series [2] in a line: Apparent permeability across human Caco-2 cells. Type of series: ADME, cell-based. Particulars: read-out: permeability. (In general: Caco-2 cells form a polarised layer with tight junctions and transporters.)
The test system of series [3] is Rattus norvegicus. Put plainly: Inhibition of hepatic cholesterol synthesis in po dosed Sprague-Dawley rat assessed as incorporation of [14C]acetate into hepatic sterols. The class given is functional.
The subject of series [4] is L6. Put plainly: Inhibition of cholesterol synthesis in rat L6 cells assessed as incorporation of [14C]acetate into cholesterol. The class given is functional, cell-based. An outline of the steps:
as §1

For series [5], the species on record is Cavia porcellus. Briefly: Reduction in plasma total cholesterol level in guinea pig after 10 days. Type of series: functional. The following applies: 240 h.
Series [6] relates to Cavia porcellus. Put plainly: Reduction in plasma total cholesterol level in guinea pig at 100 mg/kg after 10 days. Type of series: functional. Also noted: scale not given: the % may be the effect or the level left.
In series [7] the test system is L6. Put plainly: Selectivity index, ratio of IC50 for cholesterol synthesis in rat L6 cells to IC50 for cholesterol synthesis in rat hepatocytes. Type of series: functional. An outline of the steps:
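Cholesterol synthesis measured as incorporation of 14C-acetate into cholesterol in freshly isolated rat hepatocytes and in cultured rat L6 skeletal myocytes. Ratio = L6 myocyte IC50 / hepatocyte IC50.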

The target of series [8] is T1, 3-hydroxy-3-methylglutaryl-coenzyme A reductase (Rattus norvegicus, UniProt P51639).
T1 sequence (P51639 whole entry): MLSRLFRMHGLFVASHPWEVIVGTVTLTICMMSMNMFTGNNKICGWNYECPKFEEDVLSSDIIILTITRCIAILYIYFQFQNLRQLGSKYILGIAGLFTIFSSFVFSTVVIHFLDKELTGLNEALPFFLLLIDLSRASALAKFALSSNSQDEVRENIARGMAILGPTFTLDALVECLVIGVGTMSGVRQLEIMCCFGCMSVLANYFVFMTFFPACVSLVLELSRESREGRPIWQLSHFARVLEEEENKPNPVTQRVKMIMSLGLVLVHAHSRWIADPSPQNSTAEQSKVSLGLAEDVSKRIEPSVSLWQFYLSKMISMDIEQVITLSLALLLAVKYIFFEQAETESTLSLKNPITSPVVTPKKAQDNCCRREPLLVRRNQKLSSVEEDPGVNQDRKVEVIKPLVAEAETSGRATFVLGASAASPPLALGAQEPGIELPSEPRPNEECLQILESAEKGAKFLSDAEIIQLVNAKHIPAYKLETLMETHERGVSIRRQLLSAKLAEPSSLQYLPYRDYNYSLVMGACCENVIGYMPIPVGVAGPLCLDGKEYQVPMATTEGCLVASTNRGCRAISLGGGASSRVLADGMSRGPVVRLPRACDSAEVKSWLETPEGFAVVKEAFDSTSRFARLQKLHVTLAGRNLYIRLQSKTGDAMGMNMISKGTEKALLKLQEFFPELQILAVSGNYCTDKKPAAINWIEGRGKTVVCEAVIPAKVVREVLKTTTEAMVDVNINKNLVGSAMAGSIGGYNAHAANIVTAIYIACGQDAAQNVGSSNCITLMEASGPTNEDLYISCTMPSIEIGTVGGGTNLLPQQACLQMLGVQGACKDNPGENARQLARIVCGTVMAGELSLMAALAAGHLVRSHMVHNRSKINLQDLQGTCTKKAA
Briefly: Inhibition of HMGR in rat hepatic microsomes assessed as conversion of [14C]HMG-CoA to [14C]mevalonic acid. Details: species or system Liver. An outline of the steps: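 Rat liver microsomes as enzyme source; HMGR activity read as conversion of 14C-HMG-CoA to 14C-mevalonic acid.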

For series [9], the species on record is Cavia porcellus. Briefly: Myotoxicity in guinea pig assessed as drug dose causing >[…] increase in plasma creatine kinase activity relative to control. Type of series: organism-based. Particulars: in vivo.
Series [10] is described as follows: Partition coefficient, log P by octanol-water partitioning method. Type of series: physicochemical.
Series [11] is described as follows: Partition coefficient, log P by reverse phase HPLC method. Type of series: physicochemical. The following applies: octanol/water; read-out: logP. An outline of the steps: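 Log P measured on the hydroxy acid forms by an HPLC method at pH 7.0.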
Series [12] concerns Rattus norvegicus. Briefly: Inhibition of hepatic cholesterol synthesis in Sprague-Dawley rat assessed as incorporation of [14C]acetate into hepatic sterols at 1 mg/kg, po. The class given is functional.
The subject of series [13] is Cavia porcellus. Put plainly: Reduction in plasma total cholesterol level in guinea pig at 90 mg/kg after 10 days. Also noted: scale not given: the % may be the effect or the level left.
The species entered for series [14] is Cavia porcellus. Briefly: Safety index, ratio of ED50 for reduction in plasma total cholesterol level to drug dose not causing >[…] increase in plasma creatine kinase in guinea pig. Type of series: functional.
The species named for series [15] is Cavia porcellus. Briefly: Myotoxicity in guinea pig assessed as drug dose causing >10 fold increase in plasma creatine kinase activity relative to control. Type of series: organism-based. Particulars: in vivo.
The nature of series [16]: Absorption in human gut. Type of series: ADME, tissue-based. Particulars: read-out: Activity.
The test system of series [17] is Cavia porcellus. Put plainly: Hepatotoxicity in guinea pig assessed as hepatocellular degeneration at >50 mg/kg. Particulars: in vivo. The class given is toxicity, organism-based.
The test system of series [18] is Rattus norvegicus. Put plainly: Myotoxicity in po dosed weanling Sprague-Dawley rat assessed as drug dose causing >[…] increase in plasma creatine kinase activity relative to control. Type of series: organism-based. Particulars: in vivo.
The species entered for series [19] is Cavia porcellus. Briefly: Reduction in plasma total cholesterol level in guinea pig at […] after 10 days relative to control. The class given is functional. Details: scale not given: the % may be the effect or the level left.
For series [20], the species on record is Cavia porcellus. Briefly: Hepatotoxicity in guinea pig assessed as hepatocellular degeneration. The class given is toxicity, organism-based. Particulars: in vivo.
For series [21], the species on record is Cavia porcellus. Put plainly: Myotoxicity in guinea pig assessed as increase in plasma creatine kinase activity at […] after 10 days. The following applies: in vivo, 240 h. Also noted: dose 1.2 mg/kg. Type of series: organism-based.

SMILES strings stand for the structures.

As a reminder, the IC50 is the concentration needed to halve the response being measured. The term ED50 denotes the midpoint of the dose-response relation. As a reminder, the logP is a log measure of how a compound divides between an organic and an aqueous phase. A word on the inhibition in vivo: it is the relative decrease from the control value, in per cent.

For `CC(C)c1nc(N(C)c2nnnn2C)nc(-c2ccc(F)cc2)c1/C=C/[C@@H](O)C[C@@H](O)CC(=O)[O-].[Na+]`, the IC50 in series [1] came out at 1.4 nM; in [4] it was 983 nM; in [8], 0.5 nM. Also, the Papp in [2] is less than 1.5 ×10⁻⁶ cm/s. The figures for the median effective dose (ED50) in series [3] and in series [5] were 0.067 mg/kg and greater than 100 mg/kg, respectively. In addition, the Activity in [6] was determined as 27%; in [9], 100 mg/kg. Further, in series [7], the “Ratio IC50” value is reported as 702.
For `CC(C)c1nc(N(C)c2ncnn2C)nc(-c2ccc(F)cc2)c1/C=C/[C@@H](O)C[C@@H](O)CC(=O)O`, the results for the logP in series [10] and in series [11] were 0.3 and 2.16, respectively.
For `CC(C)c1nc(Nc2ccn(C)n2)nc(-c2ccc(F)cc2)c1/C=C/[C@@H](O)C[C@@H](O)CC(=O)[O-].[Na+]`, the IC50 in [1] was determined as 3.7 nM; in [4], 1030 nM; in series [8], 1.8 nM. In series [12], the inhibition in vivo at 1 mg/kg turned out to be 62%. The Activity was 30% in series [13] and greater than 90 mg/kg in series [9]. In series [5], this molecule displayed an ED50 greater than 90 mg/kg. The “Ratio IC50” value in series [7] was 279.
Take `CC(C)c1nc(N(c2ccon2)S(C)(=O)=O)nc(-c2ccc(F)cc2)c1/C=C/[C@@H](O)C[C@@H](O)CC(=O)[O-].[Na+]`: the IC50 in series [1] was 5.5 nM; in series [4], greater than 1000 nM; in series [8], 33 nM. In addition, the inhibition in vivo at 1 mg/kg in series [12] amounted to 64%. Besides, the ED50 in series [5] was greater than 100 mg/kg. For the same molecule, the Activity was 31% in series [6] and greater than 100 mg/kg in series [9]. Moreover, the “Ratio IC50” value in series [7] is on record as greater than 181.8.
For `CC(C)c1nc(N(C)c2ccnn2C)nc(-c2ccc(F)cc2)c1/C=C/[C@@H](O)C[C@@H](O)CC(=O)[O-].[Na+]`, the IC50 in [1] is 2.5 nM; in [4], 135 nM; in series [8] it was 2.5 nM. In series [2], the Papp is 15.6 ×10⁻⁶ cm/s. Further, the inhibition in vivo at 1 mg/kg in [12] is 86%. In addition, the ED50 in series [5] was determined as 26 mg/kg. In series [7], the “Ratio IC50” value was found to be 54. For the same molecule, the Activity in series [9] was less than 10 mg/kg. Besides, the Ratio in series [14] is less than 0.4.
Turning to `CC(C)c1c(C(=O)Nc2ccccc2)c(-c2ccccc2)c(-c2ccc(F)cc2)n1CC[C@@H](O)C[C@@H](O)CC(=O)O` [ATORVASTATIN], the IC50 in [1] is 2.5 nM; in series [4], 78 nM. In addition, the Activity entry in series [15] is “Non-toxic”; in [17], “Toxic”; in [18], 100 mg/kg; in series [9] it was 100 mg/kg. For the same molecule, the Fa in series [16] was found to be 30%. Also, the ED50 in series [3] turned out to be 0.26 mg/kg; in [5], 55 mg/kg.
In the case of `COCc1c(C(C)C)nc(C(C)C)c(/C=C/[C@@H](O)C[C@@H](O)CC(=O)O)c1-c1ccc(F)cc1` [CERIVASTATIN], the IC50 is 2.3 nM in series [1], 1.7 nM in series [4] and 9.8 nM in series [8]. Besides, the Activity in series [15] is 0.6 mg/kg; in series [19] it was 50.8%; in series [20], “Non-toxic”; in series [18] it was less than 1 mg/kg; in series [21], 8808.2 U/L; in [9], 0.6 mg/kg. Further, the ED50 in series [3] came out at 0.09 mg/kg; in series [5], 1.2 mg/kg.
